According to ChEMBL document CHEMBL5058577, “EUbOPEN Chemogenomics Library 2 (Multiplex)” (2022):

System: U2OS
Assay: Multiplex assay against U2OS
Assay type: toxicity, cell-based
Details: human
In short: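 Cells were classed with CellPathfinder machine-learning gating, first as Hoechst high-intensity objects or normal cells, then (normal cells) as healthy, pyknosed or fragmented nuclei, and finally (pyknosed cells) as mitotic or apoptotic. Staining of live cells at seeding used Hoechst33342, BioTracker Green Microtubule Cytoskeleton Dye, MitoTracker Red and Annexin V Alexa Fluor 680, with imaging on a CQ1 microscope at 37°C and 5% CO2 after compound addition. Tubulin, mitochondrial-mass and membrane-permeability phenotypes are per cents of healthy-nucleus cells.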

[1] = 12 h, 1 µM, compound concentration 1 uM, replicate 1
[2] = 12 h, 1 µM, compound concentration 1 uM, replicate 2
[3] = 12 h, 10 µM, compound concentration 10 uM, replicate 1
[4] = 12 h, 10 µM, compound concentration 10 uM, replicate 2
[5] = 24 h, 1 µM, compound concentration 1 uM, replicate 1
[6] = 24 h, 1 µM, compound concentration 1 uM, replicate 2
[7] = 24 h, 10 µM, compound concentration 10 uM, replicate 1
[8] = 24 h, 10 µM, compound concentration 10 uM, replicate 2
[9] = 48 h, 1 µM, compound concentration 1 uM, replicate 1
[10] = 48 h, 1 µM, compound concentration 1 uM, replicate 2
[11] = 48 h, 10 µM, compound concentration 10 uM, replicate 1
[12] = 48 h, 10 µM, compound concentration 10 uM, replicate 2

In the case of `Cc1cccc(NC(=O)CN2CCC(c3ccccn3)CC2)c1.Cl.Cl`, the “Population Apoptotic (%)” value [1] is reported as 90%, the “Population Fragmented Nuclei (%)” value [1] is reported as 27% and the “Population Healthy Nuclei (%)” value [1] is reported as 67%. For the same compound, the “Population Hoechst High Intensity Objects (%)” value [1] was 1%, the “Population Membrane Permeable-Phenotype (%)” value [1] was 5% and the “Population Mitochondria Different-Phenotype (%)” value [1] was 2%. For the same compound, the “Population Mitotic Cells (%)” value [1] was 9%, the “Population Normal (%)” value [1] was 98% and the “Population Pyknosed Nuclei (%)” value [1] was 5%. For the same compound, the “Population Tubulin-Different-Phenotype (%)” value [1] was 3%, the “Total Cell Count” value [1] was 208 and the “Population Apoptotic (%)” value [2] was 57%. For the same compound, the “Population Fragmented Nuclei (%)” value [2] was 17%, the “Population Healthy Nuclei (%)” value [2] was 76% and the “Population Hoechst High Intensity Objects (%)” value [2] was 0%. For the same compound, the “Population Membrane Permeable-Phenotype (%)” value [2] was 4%, the “Population Mitotic Cells (%)” value [2] was 42% and the “Population Normal (%)” value [2] was 99%. The “Population Pyknosed Nuclei (%)” value [2] was 6%, the “Total Cell Count” value [2] was 111 and the “Population Apoptotic (%)” value [3] was 72%. For the same compound, the “Population Fragmented Nuclei (%)” value [3] was 34%, the “Population Healthy Nuclei (%)” value [3] was 55% and the “Population Hoechst High Intensity Objects (%)” value [3] was 2%. The “Population Membrane Permeable-Phenotype (%)” value [3] was 8%, the “Population Mitochondria Different-Phenotype (%)” value [3] was 6% and the “Population Mitotic Cells (%)” value [3] was 27%. For the same compound, the “Population Normal (%)” value [3] was 97%, the “Population Pyknosed Nuclei (%)” value [3] was 10% and the “Population Tubulin-Different-Phenotype (%)” value [3] was 3%. The “Total Cell Count” value [3] was 216, the “Population Apoptotic (%)” value [4] was 66% and the “Population Fragmented Nuclei (%)” value [4] was 21%. The “Population Healthy Nuclei (%)” value [4] was 70%, the “Population Hoechst High Intensity Objects (%)” value [4] was 1% and the “Population Membrane Permeable-Phenotype (%)” value [4] was 12%. For the same compound, the “Population Mitochondria Different-Phenotype (%)” value [4] was 7%, the “Population Mitotic Cells (%)” value [4] was 33% and the “Population Normal (%)” value [4] was 98%. For the same compound, the “Population Pyknosed Nuclei (%)” value [4] was 8%, the “Population Tubulin-Different-Phenotype (%)” value [4] was 9% and the “Total Cell Count” value [4] was 111. For the same compound, the “Population Apoptotic (%)” value [5] was 76%, the “Population Fragmented Nuclei (%)” value [5] was 22% and the “Population Healthy Nuclei (%)” value [5] was 70%. The “Population Hoechst High Intensity Objects (%)” value [5] was 3%, the “Population Membrane Permeable-Phenotype (%)” value [5] was 5% and the “Population Mitochondria Different-Phenotype (%)” value [5] was 3%. The “Population Mitotic Cells (%)” value [5] was 23%, the “Population Normal (%)” value [5] was 96% and the “Population Pyknosed Nuclei (%)” value [5] was 7%. For the same compound, the “Population Tubulin-Different-Phenotype (%)” value [5] was 3%, the “Total Cell Count” value [5] was 249 and the “Population Apoptotic (%)” value [6] was 73%. The “Population Fragmented Nuclei (%)” value [6] was 21%, the “Population Healthy Nuclei (%)” value [6] was 67% and the “Population Hoechst High Intensity Objects (%)” value [6] was 0%. The “Population Membrane Permeable-Phenotype (%)” value [6] was 7%, the “Population Mitochondria Different-Phenotype (%)” value [6] was 4% and the “Population Mitotic Cells (%)” value [6] was 26%. For the same compound, the “Population Normal (%)” value [6] was 99%, the “Population Pyknosed Nuclei (%)” value [6] was 11% and the “Population Tubulin-Different-Phenotype (%)” value [6] was 5%. For the same compound, the “Total Cell Count” value [6] was 135, the “Population Apoptotic (%)” value [7] was 85% and the “Population Fragmented Nuclei (%)” value [7] was 32%. The “Population Healthy Nuclei (%)” value [7] was 55%, the “Population Hoechst High Intensity Objects (%)” value [7] was 3% and the “Population Membrane Permeable-Phenotype (%)” value [7] was 6%. For the same compound, the “Population Mitochondria Different-Phenotype (%)” value [7] was 3%, the “Population Mitotic Cells (%)” value [7] was 14% and the “Population Normal (%)” value [7] was 96%. For the same compound, the “Population Pyknosed Nuclei (%)” value [7] was 11%, the “Population Tubulin-Different-Phenotype (%)” value [7] was 2% and the “Total Cell Count” value [7] was 243. For the same compound, the “Population Apoptotic (%)” value [8] was 75%, the “Population Fragmented Nuclei (%)” value [8] was 20% and the “Population Healthy Nuclei (%)” value [8] was 73%. For the same compound, the “Population Hoechst High Intensity Objects (%)” value [8] was 2%, the “Population Membrane Permeable-Phenotype (%)” value [8] was 17% and the “Population Mitochondria Different-Phenotype (%)” value [8] was 5%. For the same compound, the “Population Mitotic Cells (%)” value [8] was 25%, the “Population Normal (%)” value [8] was 97% and the “Population Pyknosed Nuclei (%)” value [8] was 6%. For the same compound, the “Population Tubulin-Different-Phenotype (%)” value [8] was 10%, the “Total Cell Count” value [8] was 131 and the “Population Apoptotic (%)” value [9] was 82%. For the same compound, the “Population Fragmented Nuclei (%)” value [9] was 18%, the “Population Healthy Nuclei (%)” value [9] was 72% and the “Population Hoechst High Intensity Objects (%)” value [9] was 2%. The “Population Membrane Permeable-Phenotype (%)” value [9] was 6%, the “Population Mitochondria Different-Phenotype (%)” value [9] was 3% and the “Population Mitotic Cells (%)” value [9] was 17%. For the same compound, the “Population Normal (%)” value [9] was 97%, the “Population Pyknosed Nuclei (%)” value [9] was 8% and the “Population Tubulin-Different-Phenotype (%)” value [9] was 3%. The “Total Cell Count” value [9] was 341, the “Population Apoptotic (%)” value [10] was 94% and the “Population Fragmented Nuclei (%)” value [10] was 17%. The “Population Hoechst High Intensity Objects (%)” value [10] was 3%, the “Population Membrane Permeable-Phenotype (%)” value [10] was 2% and the “Population Mitotic Cells (%)” value [10] was 5%. For the same compound, the “Population Normal (%)” value [10] was 96%, the “Population Pyknosed Nuclei (%)” value [10] was 10% and the “Population Tubulin-Different-Phenotype (%)” value [10] was 2%. The “Total Cell Count” value [10] was 182, the “Population Apoptotic (%)” value [11] was 96% and the “Population Fragmented Nuclei (%)” value [11] was 29%. The “Population Healthy Nuclei (%)” value [11] was 60%, the “Population Hoechst High Intensity Objects (%)” value [11] was 3% and the “Population Membrane Permeable-Phenotype (%)” value [11] was 6%. For the same compound, the “Population Mitochondria Different-Phenotype (%)” value [11] was 6%, the “Population Mitotic Cells (%)” value [11] was 3% and the “Population Normal (%)” value [11] was 96%. For the same compound, the “Population Pyknosed Nuclei (%)” value [11] was 9%, the “Population Tubulin-Different-Phenotype (%)” value [11] was 3% and the “Total Cell Count” value [11] was 303. The “Population Apoptotic (%)” value [12] was 83%, the “Population Fragmented Nuclei (%)” value [12] was 19% and the “Population Healthy Nuclei (%)” value [12] was 74%. The “Population Membrane Permeable-Phenotype (%)” value [12] was 10%, the “Population Mitochondria Different-Phenotype (%)” value [12] was 4% and the “Population Mitotic Cells (%)” value [12] was 16%. For the same compound, the “Population Pyknosed Nuclei (%)” value [12] was 6%, the “Population Tubulin-Different-Phenotype (%)” value [12] was 4% and the “Total Cell Count” value [12] was 198.
